Measurements as given in ChEMBL document CHEMBL1140074, “Aminoacyl-anthraquinone conjugates as telomerase inhibitors: synthesis, biophysical and biological evaluation” (J Med Chem, 2008).
pEC50, pIC50: −log10 of the molar value.

Experiments:
[1] = species on record: Homo sapiens; assay: Binding affinity to human telomeric DNA sequence assessed as stabilization of G-quadruplex at 10 uM by thermal denaturation
Outline: (§1)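 Fluorescence melting in a LightCycler of 0.25 µM telomeric oligonucleotide HTS (5'-FAM, 3'-methyl red) in LiP buffer (10 mM LiOH, 50 mM KCl, pH 7.4 with H3PO4). Samples were denatured at 95 °C for 5 min, then cooled and reheated at 0.5 °C/min in 1 °C steps with 2 min equilibration per step. Excitation 488 nm, emission 520 nm. ΔTm was taken relative to ligand-free DNA.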

[2] = target: Telomerase reverse transcriptase (Homo sapiens, UniProt O14746); assay: Inhibition of telomerase in human JR8 cells by TRAP assay; assay type: cell-based
Sequence of Telomerase reverse transcriptase (O14746 whole entry): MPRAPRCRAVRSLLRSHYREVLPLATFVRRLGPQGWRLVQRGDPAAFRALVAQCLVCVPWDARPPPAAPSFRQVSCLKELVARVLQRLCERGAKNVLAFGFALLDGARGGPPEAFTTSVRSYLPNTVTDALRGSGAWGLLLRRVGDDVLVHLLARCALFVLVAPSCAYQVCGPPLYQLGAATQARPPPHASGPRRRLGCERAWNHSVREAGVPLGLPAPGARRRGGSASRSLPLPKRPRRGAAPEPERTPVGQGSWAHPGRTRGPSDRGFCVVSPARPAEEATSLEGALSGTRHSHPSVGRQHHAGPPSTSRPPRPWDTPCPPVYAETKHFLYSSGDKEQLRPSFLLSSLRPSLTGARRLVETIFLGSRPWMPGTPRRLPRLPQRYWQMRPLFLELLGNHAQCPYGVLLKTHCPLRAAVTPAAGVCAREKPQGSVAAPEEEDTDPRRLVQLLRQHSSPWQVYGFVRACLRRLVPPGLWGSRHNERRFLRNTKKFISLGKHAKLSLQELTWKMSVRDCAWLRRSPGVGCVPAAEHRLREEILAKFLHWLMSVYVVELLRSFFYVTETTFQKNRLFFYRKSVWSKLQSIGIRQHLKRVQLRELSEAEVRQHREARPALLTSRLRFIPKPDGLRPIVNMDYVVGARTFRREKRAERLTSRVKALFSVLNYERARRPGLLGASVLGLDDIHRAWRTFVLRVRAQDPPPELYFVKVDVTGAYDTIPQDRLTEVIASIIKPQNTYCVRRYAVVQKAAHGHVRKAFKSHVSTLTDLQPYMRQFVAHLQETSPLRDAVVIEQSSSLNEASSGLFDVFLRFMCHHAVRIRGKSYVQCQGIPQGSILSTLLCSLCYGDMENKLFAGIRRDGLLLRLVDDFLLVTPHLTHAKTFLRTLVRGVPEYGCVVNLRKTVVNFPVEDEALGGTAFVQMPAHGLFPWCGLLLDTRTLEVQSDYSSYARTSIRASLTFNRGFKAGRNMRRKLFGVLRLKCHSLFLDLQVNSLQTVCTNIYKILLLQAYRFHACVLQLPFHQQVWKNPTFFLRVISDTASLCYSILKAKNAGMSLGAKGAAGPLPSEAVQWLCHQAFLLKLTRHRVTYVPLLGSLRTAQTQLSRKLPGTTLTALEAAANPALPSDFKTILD
Outline: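 Telomerase source was a CHAPS lysate of exponentially growing JR8 cells (500 ng protein per reaction). Elongation 30 min at 30 °C, then 30 PCR cycles. Products run on 10% PAGE with phosphorimager read-out, in triplicate. Drug levels kept below those inhibiting Taq.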

[3] = tested on: HeLa; assay: Cytotoxicity against human HeLa cells expressing telomerase after 96 hrs by MTT assay; assay type: functional, cell-based
Outline: (§2)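 Cells grown in DMEM with 10% heat-inactivated FCS, penicillin/streptomycin, 37 °C, 5% CO2. Plated at 10000 cells/well and left overnight, then exposed to eight serial dilutions in triplicate for 96 h. MTT added to 0.8 mg/mL final for 2 h, formazan dissolved in DMSO, absorbance read at 540 nm. IC50 from sigmoidal dose-response fits.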

[4] = Cytotoxicity against human 293T cells expressing telomerase after 96 hrs by MTT assay; assay type: cell-based; conditions: HEK-293T; outline: as §2
[5] = species on record: Homo sapiens; assay: Binding affinity to human telomeric DNA sequence assessed as stabilization of G-quadruplex at 1 uM by thermal denaturation; outline: as §1
[6] = target: DNA polymerase I, thermostable (Thermus aquaticus, UniProt P19821); assay: Inhibition of Taq polymerase
Sequence of DNA polymerase I, thermostable (P19821 whole entry): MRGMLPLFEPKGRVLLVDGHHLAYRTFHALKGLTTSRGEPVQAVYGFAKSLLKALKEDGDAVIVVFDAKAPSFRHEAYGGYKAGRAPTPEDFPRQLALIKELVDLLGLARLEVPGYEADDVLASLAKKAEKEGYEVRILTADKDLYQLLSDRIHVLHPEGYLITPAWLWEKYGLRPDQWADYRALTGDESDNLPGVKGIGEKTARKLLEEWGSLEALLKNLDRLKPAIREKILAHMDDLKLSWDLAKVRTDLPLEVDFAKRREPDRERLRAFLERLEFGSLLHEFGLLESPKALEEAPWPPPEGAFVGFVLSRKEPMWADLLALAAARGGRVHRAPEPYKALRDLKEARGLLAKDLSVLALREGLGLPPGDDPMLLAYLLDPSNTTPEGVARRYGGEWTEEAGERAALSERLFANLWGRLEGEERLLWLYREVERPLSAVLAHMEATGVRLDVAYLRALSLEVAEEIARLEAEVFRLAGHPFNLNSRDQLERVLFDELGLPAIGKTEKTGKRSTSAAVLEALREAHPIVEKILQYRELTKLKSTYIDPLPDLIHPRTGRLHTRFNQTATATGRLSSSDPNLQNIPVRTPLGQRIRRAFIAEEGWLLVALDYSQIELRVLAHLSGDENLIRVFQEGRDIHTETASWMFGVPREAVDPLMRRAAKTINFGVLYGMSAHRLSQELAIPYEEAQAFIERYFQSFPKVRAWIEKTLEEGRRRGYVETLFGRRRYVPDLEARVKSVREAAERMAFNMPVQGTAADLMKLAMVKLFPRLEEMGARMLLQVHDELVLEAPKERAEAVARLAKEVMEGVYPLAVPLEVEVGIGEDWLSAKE
Outline: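 PCR with 2.5 ng pBR322 template and primers Tup/Tdown (0.5 µM) amplifying plasmid bases 906-1064. Compounds tested from 20 nM to 40 µM. Run 25 cycles of 94 °C, 65 °C and 72 °C (30 s each). Products resolved on 2% agarose in TBE and stained with ethidium bromide.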

| ΔTm [1] [°C] | pEC50 [2] | ΔTm [5] [°C] | pEC50 [6] | Structure (SMILES) | pIC50 [3] | pIC50 [4] |
| --- | --- | --- | --- | --- | --- | --- |
| 3.6 | 4.60 | 0.1 | < 4.40 | NCC(=O)Nc1ccc2c(c1)C(=O)c1ccc(NC(=O)CN)cc1C2=O | 4.12 | < 4.00 |
| 4.3 | 4.60 | 0.8 | < 4.40 | CC[C@H](C)[C@H](N)C(=O)NCC(=O)Nc1ccc2c(c1)C(=O)c1ccc(NC(=O)CNC(=O)[C@@H](N)[C@@H](C)CC)cc1C2=O | 4.74 | 4.38 |
| 9 | 5.30 | 2 | 4.70 | NCCNC(=O)c1ccc2c(c1)C(=O)c1ccc(C(=O)NCCN)cc1C2=O | 4.40 | 4.07 |
| 17 | 5.82 | 3 | 5.60 | NCCCC[C@H](N)C(=O)NCCC(=O)Nc1ccc2c(c1)C(=O)c1cc(NC(=O)CCNC(=O)[C@@H](N)CCCCN)ccc1C2=O | < 4.00 | < 4.00 |
| 25 | – | 4.8 | – | N=C(N)NCCC[C@H](N)C(=O)NCCC(=O)Nc1ccc2c(c1)C(=O)c1ccc(NC(=O)CCNC(=O)[C@@H](N)CCCNC(=N)N)cc1C2=O | 4.00 | < 4.00 |
| 22.9 | – | 9.8 | – | N=C(N)NCCC[C@H](N)C(=O)NCC(=O)Nc1ccc2c(c1)C(=O)c1ccc(NC(=O)CNC(=O)[C@@H](N)CCCNC(=N)N)cc1C2=O | 4.05 | 4.07 |
| 0.6 | < 4.40 | 0.5 | < 4.40 | N[C@@H](Cc1ccccc1)C(=O)NCC(=O)Nc1ccc2c(c1)C(=O)c1ccc(NC(=O)CNC(=O)[C@@H](N)Cc3ccccc3)cc1C2=O | – | – |
| 3 | < 4.40 | 0.4 | < 4.40 | CC[C@H](C)[C@H](N)C(=O)NCCNC(=O)c1ccc2c(c1)C(=O)c1cc(C(=O)NCCNC(=O)[C@@H](N)[C@@H](C)CC)ccc1C2=O | – | – |
| 16.2 | – | 5.1 | – | N=C(N)NCCC[C@H](N)C(=O)NCCNC(=O)c1ccc2c(c1)C(=O)c1cc(C(=O)NCCNC(=O)[C@@H](N)CCCNC(=N)N)ccc1C2=O | 4.46 | 4.07 |
| 1.1 | < 4.40 | 0.2 | < 4.40 | CC[C@H](C)[C@H](N)C(=O)NCCNC(=O)c1ccc2c(c1)C(=O)c1ccc(C(=O)NCCNC(=O)[C@@H](N)[C@@H](C)CC)cc1C2=O | – | – |
| – | – | – | – | O=C1c2c(O)ccc(O)c2C(=O)c2c(NCCNCCO)ccc(NCCNCCO)c21 [MITOXANTRONE] | > 7.00 | > 7.00 |
| 4.3 | < 4.40 | 0.5 | < 4.40 | N[C@@H](Cc1ccccc1)C(=O)NCCC(=O)Nc1ccc2c(c1)C(=O)c1ccc(NC(=O)CCNC(=O)[C@@H](N)Cc3ccccc3)cc1C2=O | – | – |
| 1.1 | < 4.40 | 0.2 | < 4.40 | N[C@@H](Cc1ccccc1)C(=O)NCCNC(=O)c1ccc2c(c1)C(=O)c1ccc(C(=O)NCCNC(=O)[C@@H](N)Cc3ccccc3)cc1C2=O | – | – |
| 8.2 | < 4.40 | 0.2 | < 4.40 | C[C@H](N)C(=O)NCCC(=O)Nc1ccc2c(c1)C(=O)c1ccc(NC(=O)CCNC(=O)[C@H](C)N)cc1C2=O | – | – |
| 3.8 | < 4.40 | 0.7 | < 4.40 | CC(C)C[C@H](N)C(=O)NCC(=O)Nc1ccc2c(c1)C(=O)c1ccc(NC(=O)CNC(=O)[C@@H](N)CC(C)C)cc1C2=O | – | – |
| 6 | < 4.40 | 0.5 | < 4.40 | CC(C)[C@H](N)C(=O)NCC(=O)Nc1ccc2c(c1)C(=O)c1ccc(NC(=O)CNC(=O)[C@@H](N)C(C)C)cc1C2=O | – | – |
| 2.8 | < 4.40 | 0.2 | < 4.40 | CC[C@H](C)[C@H](N)C(=O)NCCC(=O)Nc1ccc2c(c1)C(=O)c1cc(NC(=O)CCNC(=O)[C@@H](N)[C@@H](C)CC)ccc1C2=O | – | – |
